This is an account of results in ChEMBL document CHEMBL2424600, “Synthetic polyamines activating autophagy: effects on cancer cell death” (Eur J Med Chem, 2013).

The structures appear in SMILES notation. Activity calls are given as the source filed them. The calls are words filed in the database; no cut-off is given here.

In assay [1] the test system is HeLa. Nature of the assay: Induction of autophagy in human HeLa cells assessed as conversion of LC3-1 protein to LC3-2 protein at 8 mM after 24 hrs by Western blot analysis. In kind it is functional, cell-based. The essentials:
(§1)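 HeLa incubated 24 h with DENSPM (25 µM) or spermidine (8 mM); LC3-I/LC3-II processing by Western blot of 50 µg protein with monoclonal anti-LC3 antibody.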
(In western blotting, separated proteins are transferred to a membrane and probed.)

The test system of assay [2] is HeLa. The assay is described as follows: Induction of autophagy in human HeLa cells assessed as acidic vesicles accumulation at 20 uM after 3 hrs by acridine orange staining-based immunofluorescence microscopic analysis. In kind it is functional, cell-based. The essentials:
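HeLa incubated 3 h with 20 µM compound; acidic vesicle accumulation scored after acridine orange staining. Triplicate means ± S.E.M.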

The subject of assay [3] is Thymocyte. Nature of the assay: Cytotoxicity against rat thymocytes assessed as cell survival after 24 hrs by trypan blue exclusion assay. In kind it is cell-based. The essentials: (§2)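 Cells exposed 24 h to increasing concentrations (DMSO vehicle, 0.1% of medium; controls got DMSO) at 37 °C, 5% CO2. Viability by trypan blue exclusion, triplicate samples, at least 10 fields counted each; survival as % of viable cells vs control. IC50 read from dose–response curve as concentration giving 50% survival.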

A short description of assay [4]: Cytotoxicity against human C-28/I2 cells assessed as cell survival after 24 hrs by trypan blue exclusion assay. In kind it is cell-based. To be noted: C28/I2, 24 h. The essentials: as §2
In assay [5] the test system is HeLa. The assay is described as follows: Cytotoxicity against human HeLa cells assessed as cell survival after 24 hrs by trypan blue exclusion assay. The assay is classed as functional, cell-based. The essentials: as §2
Assay [6] relates to HeLa. The assay is described as follows: Induction of autophagy in human HeLa cells assessed as conversion of LC3-1 protein to LC3-2 protein at 25 uM after 24 hrs by Western blot analysis. In kind it is functional, cell-based. The essentials: as §1
Assay [7] relates to HeLa. The assay is described as follows: Cytotoxicity against human HeLa cells assessed as decrease in cell survival at 25 uM after 24 hrs by trypan blue exclusion assay relative to control. In kind it is functional. The conditions noted are these: read-out: Survival. The essentials:
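HeLa cells grown in EMEM with 10% FBS, 1% glutamine, 1% nonessential amino acids, 1 mM pyruvate and antibiotics at 37 °C in 5% CO2. Compound added from DMSO stock (DMSO 0.1% of volume; controls got DMSO only) and exposed 24 h. Viability read by trypan blue exclusion in triplicate samples, at least 10 fields counted. Survival given as % viable cells versus control.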

Assay [8] concerns HeLa. Nature of the assay: Induction of apoptosis in human HeLa cells assessed as increase in caspase 3/7 activity at 25 uM after 24 hrs by DEVD-based fluorometric analysis. The assay is classed as functional, cell-based. The essentials:
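HeLa treated 24 h with 25 µM DENSPM (positive control) or the indicated concentrations of compound; DEVDase (caspase 3/7) activity measured. Means ± S.E.M. of three replicates vs control.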

`NCCCCNCCCN`: the outcome in assay [1] was Active.
`c1ccc(C(CNCCCCCCNCCCCCCCCNCCCCCCNCC(c2ccccc2)c2ccccc2)c2ccccc2)cc1`: in assay [2], the result was Active. For the same compound, the IC50 (as a rule, the midpoint of a concentration-inhibition curve) in assay [3] came out at 82 µM; in assay [4] it was 60 µM; in assay [5] it was 18 µM.
Take `CCNCCCNCCCNCCCNCC` [BIS(ETHYL)NORSPERMINE]: the outcome in assay [6] was inactive. For the same compound, the viability at 25 µM in assay [7] stood at 50%. Also, the outcome in assay [8] was Active.
